Laboratory results from ChEMBL document CHEMBL1124180, “Asymmetric synthesis and properties of the enantiomers of the antibacterial agent 7-(3-aminopyrrolidin-1-yl)-1-(2,4-difluorophenyl)-1,4-dihydro-6- fluoro-4-oxo-1,8-naphthyridine-3-carboxylic acid hydrochloride” (J Med Chem, 1988).
≈ marks a conversion by molar mass, not a printed value.

Legend:
[1] = tested on: Mus musculus; assay: In vivo activity against Pseudomonas aeruginosa A5007 (100X LD50), administered po( each compound tested at 3 doses with 10 animals); type: functional
Summary of the method: (§1)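 Mice were challenged intraperitoneally with the organism. The compound was given orally as a total dose split into equal portions at 1 and 5 h post-infection. Three doses were used, with 10 animals per dose.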

[2] = tested on: Bacteroides fragilis; assay: In vitro activity against Bacteroides fragilis (SFM2975-7); type: functional
Summary of the method: (§2)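 MIC determined under anaerobic conditions on Wilkins-Chalgren agar.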

[3] = tested on: Peptostreptococcus; assay: In vitro activity against Peptostreptococcus sp.(TB-11); type: functional
Summary of the method: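 MIC for anaerobic bacteria, measured on Wilkins-Chalgren agar.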

[4] = tested on: Bacteroides fragilis; assay: In vitro activity against Bacteroides fragilis (SFM2929-1); type: functional; summary of the method: as §2
[5] = tested on: Mus musculus; assay: In vivo activity against Escherichia coli Juhl(100X LD50), when administered sc( each compound tested at 3 doses with 10 animals); type: functional
Summary of the method: (§3)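 Mice were challenged intraperitoneally with the organism. The compound was given subcutaneously as a total dose split into equal portions at 1 and 5 h post-infection. Three doses were used, with 10 animals per dose.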

[6] = tested on: Mus musculus; assay: In vivo activity against Escherichia coli Juhl(100X LD50), when administered po( each compound tested at 3 doses with 10 animals); type: functional; summary of the method: as §1
[7] = tested on: Cutibacterium acnes; assay: In vitro activity against Propionibacterium acnes (132); type: functional; summary of the method: as §2
[8] = tested on: Phocaeicola vulgatus; assay: In vitro activity against Bacteroides vulgatus(SFBC 2375); type: functional; summary of the method: as §2
[9] = tested on: Hoylesella loescheii; assay: In vitro activity against Bacteroides loescheii (ATCC 15930).; type: functional; summary of the method: as §2
[10] = tested on: Prevotella melaninogenica; assay: In vitro activity against Bacteroides melaninogenicus (ATCC 25845).; type: functional; summary of the method: as §2
[11] = tested on: Prevotella bivia; assay: In vitro activity against t Bacteroides bivius(B 6140); type: functional
Summary of the method: (§4)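 Anaerobic MICs measured by agar dilution on Wilkins-Chalgren agar.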

[12] = tested on: Bacteroides thetaiotaomicron; assay: microbe, parasite or virus in culture; conditions: ATCC 29741
[13] = tested on: Phocaeicola vulgatus; assay: In vitro activity against Bacteroides vulgatus(792); type: functional; summary of the method: as §2
[14] = tested on: Mus musculus; assay: In vivo activity against Pseudomonas aeruginosa A5007 (100X LD50), administered sc ( each compound tested at 3 doses with 10 animals); type: functional; summary of the method: as §3
[15] = tested on: Bacteroides fragilis; assay: In vitro activity against Bacteroides fragilis (784); type: functional; summary of the method: as §2
[16] = tested on: Bacteroides fragilis; assay: In vitro activity against Bacteroides fragilis (SFM2906A); type: functional; summary of the method: as §2
[17] = tested on: Bacteroides fragilis; assay: In vitro activity against Bacteroides fragilis (UC-2); type: functional; summary of the method: as §2
[18] = tested on: Parvimonas micra; assay: In vitro activity against Peptostreptococcus micros (ATCC 33270); type: functional; summary of the method: as §2
[19] = tested on: Fusobacterium; assay: In vitro activity against Fusobacterium sp.(GS-10); type: functional; summary of the method: as §2
[20] = tested on: Peptostreptococcus anaerobius; assay: In vitro activity against Peptostreptococcus anaerobius (ATCC 27337); type: functional; summary of the method: as §2
[21] = tested on: Veillonella parvula; assay: In vitro activity against Veillonella parvula (ATCC 10790); type: functional; summary of the method: as §4
[22] = tested on: Finegoldia magna; assay: In vitro activity against Peptococcus magnus (ATCC 29328); type: functional; summary of the method: as §2
[23] = tested on: Fusobacterium nucleatum; assay: In vitro activity against Fusobacterium nucleatum (ATCC 25586); type: functional; summary of the method: as §2
[24] = tested on: Prevotella disiens; assay: In vitro activity against Bacteroides disiens (ATCC 29426); type: functional; summary of the method: as §2
[25] = tested on: Bacteroides fragilis; assay: In vitro activity against Bacteroides fragilis (105AT25285); type: functional; summary of the method: as §2
[26] = tested on: Peptoniphilus asaccharolyticus; assay: In vitro activity against Peptococcus asaccharolyticus (ATCC 14963).; type: functional; summary of the method: as §2

## O=C(O)c1cn(C2CC2)c2cc(N3CCNCC3)c(F)cc2c1=O [CIPROFLOXACIN]
[1]
  ED50: 15.1 mg/kg
[2]
  MIC: 8 µg/mL (≈ 24.1 µM)
[3]
  MIC: 2 µg/mL (≈ 6.04 µM)
[4]
  MIC: 8 µg/mL (≈ 24.1 µM)
[5]
  ED50: 0.3 mg/kg
[6]
  ED50: 1.3 mg/kg
[7]
  MIC: 2 µg/mL (≈ 6.04 µM)
[8]
  MIC: 8 µg/mL (≈ 24.1 µM)
[9]
  MIC: 8 µg/mL (≈ 24.1 µM)
[10]
  MIC: 2 µg/mL (≈ 6.04 µM)
[11]
  MIC: 2 µg/mL (≈ 6.04 µM)
[12]
  MIC: 32 µg/mL (≈ 96.6 µM)
[13]
  MIC: 8 µg/mL (≈ 24.1 µM)
[14]
  ED50: 4.1 mg/kg
[15]
  MIC: 4 µg/mL (≈ 12.1 µM)
[16]
  MIC: 4 µg/mL (≈ 12.1 µM)
[17]
  MIC: 4 µg/mL (≈ 12.1 µM)
[18]
  MIC: 0.5 µg/mL (≈ 1.51 µM)
[19]
  MIC: 4 µg/mL (≈ 12.1 µM)
[20]
  MIC: 2 µg/mL (≈ 6.04 µM)
[21]
  MIC: 0.25 µg/mL (≈ 0.754 µM)
[22]
  MIC: 0.25 µg/mL (≈ 0.754 µM)
[23]
  MIC: 4 µg/mL (≈ 12.1 µM)
[24]
  MIC: 2 µg/mL (≈ 6.04 µM)
[25]
  MIC: 4 µg/mL (≈ 12.1 µM)
[26]
  MIC: 2 µg/mL (≈ 6.04 µM)
